Data on six molecules can be found in ChEMBL document CHEMBL4725347, “Discovery of a Monoiodo Aza-BODIPY Near-Infrared Photosensitizer: in vitro and in vivo Evaluation for Photodynamic Therapy” (J Med Chem, 2020).

Data set [1] in a line: Dark toxicity in human MCF7 cells assessed as reduction in cell viability after 3 hrs by MTT assay. Format: cell-based.
The subject of a further data set is MCF7. As to the kind of experiment: Phototoxicity against human MCF7 cells assessed as reduction in cell viability preincubated for 3 hrs followed by 54 J/cm2 light irradiation and measured after 24 hrs by MTT assay. Format: functional, cell-based. To be noted: MCF7, light or radiation study. The method, boiled down:
(§1)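 PS formulated in PBS containing Cremophor EL/1,2-propanediol (10:3, v:v) after THF removal, filtered, with concentration confirmed by UV-Vis. Cells were grown in DMEM with 10% FBS and seeded at 3×10^3 per well overnight. They were incubated with PS for 3 h, irradiated at λ > 590 nm, kept 24 h at 37 °C, then given MTT (0.5 mg/mL, 4 h) with DMSO solubilization and A490 read-out.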

The test system of another data set is SW480. As to the kind of experiment: Phototoxicity against human SW480 cells assessed as reduction in cell viability preincubated for 3 hrs followed by 54 J/cm2 light irradiation and measured after 24 hrs by MTT assay. Format: functional, cell-based. To be noted: SW480, light or radiation study. Summed up:
as §1
Background: Tetrazolium assays rely on reduction of a dye to a coloured formazan, in cell work by metabolically active cells.

Data set [2] has as its system HeLa. As to the kind of experiment: Antitumor activity against human HeLa cells xenografted in Balb/c nu/nu mouse assessed as tumor growth inhibition at 2 mg/kg, iv pretreated for 15 mins followed by 54 J/cm2 light irradiation for 10 mins and measured after 24 days. Format: functional, organism-based. The method, boiled down:
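Female Balb/c nu/nu mice with subcutaneous HeLa tumors (5×10^6 cells) reaching 80–100 mm³ on day 7 were randomized, n = 5 per group. Mice received 2 mg/kg by tail vein, or saline for controls. After 15 min the tumor was irradiated once with 54 J/cm² (75 W halogen lamp, >590 nm filter, 90 mW/cm², 10 min), unanaesthetized. Calipers every other day; V = 0.5×L×W²; body weight tracked.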
On the technique in general: Xenograft models place foreign cells or tissue in a host animal.

Data set [3] can be described thus: Dark toxicity in human HeLa cells assessed as reduction in cell viability after 3 hrs by MTT assay. Format: cell-based. The method, boiled down: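 Compound was formulated with Cremophor EL/1,2-propanediol in PBS, filtered, and its concentration confirmed by UV-Vis. HeLa cells in DMEM with 10% FBS at 37 °C, 5% CO2 were seeded at 3×10^3 cells/well and adhered overnight. Cells were exposed to graded concentrations for 3 h without light, incubated 24 h, then MTT 0.5 mg/mL for 4 h; formazan dissolved in DMSO, A490 read.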

Data set [4] is described as follows: Dark toxicity in human SW480 cells assessed as reduction in cell viability after 3 hrs by MTT assay. The class given is cell-based.
Data set [5] concerns HeLa. Description: Phototoxicity against human HeLa cells assessed as reduction in cell viability preincubated for 3 hrs followed by 54 J/cm2 light irradiation and measured after 24 hrs by MTT assay. Format: functional, cell-based. To be noted: light or radiation study. Summed up:
as §1

Data set [6] in a line: Toxicity in human HeLa cells xenografted Balb/c nu/nu mouse assessed as body weight loss at 2 mg/kg, iv pretreated for 15 mins followed by 54 J/cm2 light irradiation for 10 mins and measured for 24 days. The class given is organism-based. To be noted: in vivo, 0.25 h. Summed up: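 Female Balb/c nu/nu mice (18-22 g) carried subcutaneous HeLa cells (about 5×10^6, right back) and were treated on day 7 at a tumor volume of 80-100 mm³. Five mice per group received a tail-vein dose; saline controls were also irradiated. Fifteen minutes later the tumor was irradiated once with a 75 W halogen lamp (590 nm cut-on, 90 mW/cm², 10 min), without anaesthesia. Body weight was recorded every other day.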

The nature of data set [7]: Absorption property of the compound in N,N-dimethylformamide assessed as absorption coefficient by UV-visible spectrophotometric method. Format: physicochemical. Summed up: (§2)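 Electronic absorption spectra recorded by UV-visible spectrophotometry at room temperature. Solvents were chloroform, isopropanol, acetonitrile, DMF, and PBS buffer containing 1% Cremophor EL/1,2-propanediol (10:3, v:v). Chloroform data were referenced to the non-halogenated parent dye.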

Data set [8] in a line: Absorption property of the compound in chloroform assessed as absorption coefficient by UV-visible spectrophotometric method. Format: physicochemical. The method, boiled down: as §2
The nature of data set [9]: Photostability of the compound in acetonitrile assessed as compound degradation irradiated with 90 mW/cm2 light. The class given is physicochemical.
The nature of data set [10]: Absorption property of the compound in acetonitrile assessed as absorption coefficient by UV-visible spectrophotometric method. The class given is physicochemical. Summed up: as §2
The nature of data set [11]: Photostability of the compound in N,N-dimethylformamide assessed as compound degradation irradiated with 90 mW/cm2 light. Format: physicochemical.
Data set [12] is described as follows: Induction of singlet oxygen generation in N,N-dimethylformamide assessed as relative rate of DPBF degradation to MB at 1 uM irradiated with 90 mW/cm2 halogen light. The class given is functional. Summed up: (§3)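 Singlet oxygen generation measured with 1,3-diphenylisobenzofuran (DPBF) as scavenger. The decrease in DPBF absorbance at 411 nm was monitored over time during light irradiation, and the photodegradation rate was calculated.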

A short description of data set [13]: Photostability of the compound in isopropanol assessed as compound degradation irradiated with 90 mW/cm2 light. The class given is physicochemical.
The nature of data set [14]: Absorption property of the compound in chloroform assessed as hypsochromic shift by measuring maximum absorption wavelength by UV-visible spectrophotometric method. Format: physicochemical. Summed up: as §2
Data set [15] can be described thus: Photostability of the compound in PBS containing 1% Cremophor EL/1,2-propanediol (10:3, v:v) system assessed as compound degradation irradiated with 90 mW/cm2 light. The class given is physicochemical. To be noted: buffer.
A short description of data set [16]: Absorption property of the compound in isopropanol assessed as absorption coefficient by UV-visible spectrophotometric method. Format: physicochemical. Summed up:
as §2

Data set [17] in a line: Stability of the compound in acetonitrile assessed as compound degradation under dark condition. Format: physicochemical.
A short description of data set [18]: Induction of singlet oxygen generation in isopropanol assessed as relative rate of DPBF degradation to MB at 1 uM irradiated with 90 mW/cm2 halogen light. Format: functional. Summed up:
as §3

The nature of data set [19]: Stability of the compound in PBS containing 1% Cremophor EL/1,2-propanediol (10:3, v:v) system assessed as compound degradation under dark condition. The class given is physicochemical. To be noted: buffer.
The nature of data set [20]: Emission property of the compound in chloroform assessed as maximum emission wavelength by fluorescence spectrophotometric method. The class given is physicochemical. The method, boiled down: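 Fluorescence spectrum recorded in chloroform by fluorescence spectrophotometer at room temperature.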
The nature of data set [21]: Induction of singlet oxygen generation in PBS containing 1% Cremophor EL/1,2-propanediol (10:3, v:v) system assessed as relative rate of DPBF degradation to MB at 1 uM irradiated with 90 mW/cm2 halogen light. The class given is functional. The method, boiled down: as §3
A short description of data set [22]: Absorption property of the compound in PBS containing 1% Cremophor EL/1,2-propanediol (10:3, v:v) system assessed as absorption coefficient by UV-visible spectrophotometric method. Format: physicochemical. To be noted: buffer. The method, boiled down: as §2

Molecules are shown by their SMILES. pIC50: −log10 of the molar value. The source made the active and inactive calls. No cut-off for these calls is given here.

Turning to `C=Cc1c(C)c2cc3nc(c(CC(=O)O)c4[nH]c(cc5nc(cc1[nH]2)C(C)=C5CC)c(C)c4C(=O)O)[C@@H](CCC(=O)O)[C@@H]3C` [CHLORIN E6], the IC50 at 3 h in data set [1], in [3] and in data set [4] was over 50 µM in each case. Moreover, the pIC50 with MCF7 was 5.47; with SW480, 5.51; in the data set on HeLa [5], 5.72. The TGI result in the data set on HeLa [2] is “Active”. Further, the Activity result in data set [6] is reported as “Toxic”.
For the molecule `COc1ccc(C2=[N+]3C(=Nc4c(-c5ccccc5)c(Br)c(-c5ccc(OC)cc5)n4[B-]3(F)F)C(c3ccccc3)=C2I)cc1`, the concentration for half-maximal inhibition (IC50) at 3 h in data set [1], in data set [3] and in data set [4] was over 50 µM in each case. The Activity in data set [7] was found to be 59300 M⁻¹ cm⁻¹; in data set [8], 76000 M⁻¹ cm⁻¹; in data set [10], 59300 M⁻¹ cm⁻¹; in data set [14], 679 nm; in data set [16] it was 59300 M⁻¹ cm⁻¹; in data set [20], 720 nm. In addition, the Activity in data set [22] came out at 34000 M⁻¹ cm⁻¹. The pIC50 in the data set with MCF7 was 6.38; with SW480, 6.28; in the data set on HeLa [5], 6.51. Moreover, the Stabilty result is given as “Stable” in data set [9]; “Unstable” in data set [11]; “Stable” in [13]; “Stable” in data set [15]; “Unstable” in data set [17]; “Unstable” in [19]. Moreover, the fold change (FC) in data set [12] was 0.65; in data set [18] it was 6.8; in data set [21], 2.3.
For the molecule `COc1ccc(C2=[N+]3C(=Nc4c(-c5ccccc5)c(Br)c(-c5ccc(OC)cc5)n4[B-]3(F)F)C(c3ccccc3)=C2Br)cc1`, the IC50 at 3 h in data set [1], in data set [3] and in data set [4] was over 50 µM throughout. Also, the Activity in data set [7] worked out at 59300 M⁻¹ cm⁻¹; in data set [8], 77000 M⁻¹ cm⁻¹; in data set [10], 59300 M⁻¹ cm⁻¹; in data set [14], 679 nm; in [16] it was 59300 M⁻¹ cm⁻¹; in [20], 720 nm. The Activity in data set [22] was 34000 M⁻¹ cm⁻¹; in [6] it was “Non-Toxic”. The pIC50 in the data set on MCF7 was 6.82; in the data set with SW480, 6.80; with HeLa [5] it was 6.89. Besides, the Stabilty result is listed as “Stable” in [9]; “Unstable” in data set [11]; “Stable” in [13]; “Stable” in [15]; “Unstable” in [17]; “Unstable” in data set [19]. In addition, in the data set on HeLa [2], the TGI result is “Active”. The values for the fold change (FC) in [12], in data set [18] and in [21] were 0.36, 4.5 and 1.9, respectively.
`COc1ccc(C2=[N+]3C(=Nc4c(-c5ccccc5)cc(-c5ccc(OC)cc5)n4[B-]3(F)F)C(c3ccccc3)=C2)cc1`: the IC50 at 3 h in [1], in [3] and in data set [4] was over 50 µM each time. Besides, the Activity in data set [8] came to 99000 M⁻¹ cm⁻¹; in data set [14], 688 nm; in data set [20], 725 nm. Also, the pIC50 in the data set on MCF7 was 5.03; with SW480 it was 4.92; in the data set with HeLa [5], 4.94. The Stabilty entry is recorded as “Stable” in data set [9]; “Unstable” in data set [11]; “Stable” in data set [13]; “Stable” in data set [15]; “Unstable” in data set [17]; “Unstable” in [19]. Further, the fold change (FC) was determined as 0.04 in data set [12], 0.28 in data set [18] and 0.3 in data set [21].
Turning to `COc1ccc(C2=[N+]3C(=Nc4c(-c5ccccc5)cc(-c5ccc(OC)cc5)n4[B-]3(F)F)C(c3ccccc3)=C2Br)cc1`, the IC50 at 3 h in data set [1], in data set [3] and in [4] was over 50 µM throughout. Also, the Activity in data set [7] is 59300 M⁻¹ cm⁻¹; in data set [8], 81000 M⁻¹ cm⁻¹; in data set [10] it was 59300 M⁻¹ cm⁻¹; in [14] it was 679 nm; in data set [16], 59300 M⁻¹ cm⁻¹; in data set [20] it was 720 nm. In data set [22], the Activity came to 34000 M⁻¹ cm⁻¹. In addition, the results for the pIC50 in the data set on MCF7, with SW480 and with HeLa [5] were 6.46, 6.55 and 6.57, respectively. For the same molecule, the Stabilty result in [9] was “Stable”; in data set [11], “Unstable”; in data set [13], “Stable”; in data set [15], “Stable”; in data set [17] it was “Unstable”; in data set [19], “Unstable”. The values for the fold change (FC) in [12], in data set [18] and in data set [21] were 0.19, 1.1 and 0.83, respectively.
As to `COc1ccc(C2=[N+]3C(=Nc4c(-c5ccccc5)c(I)c(-c5ccc(OC)cc5)n4[B-]3(F)F)C(c3ccccc3)=C2I)cc1`, the IC50 at 3 h in data set [1], in [3] and in data set [4] was over 50 µM throughout. In addition, the Activity in [7] stood at 59300 M⁻¹ cm⁻¹; in data set [8], 74000 M⁻¹ cm⁻¹; in data set [10], 59300 M⁻¹ cm⁻¹; in data set [14], 679 nm; in data set [16], 59300 M⁻¹ cm⁻¹; in data set [20], 723 nm. Also, in data set [22], the Activity amounted to 34000 M⁻¹ cm⁻¹. For the same molecule, the pIC50 in the data set on MCF7 was 6.18; in the data set with SW480, 5.89; in the data set with HeLa [5] it was 6.23. For the same molecule, the Stabilty entry is “Stable” in data set [9]; “Unstable” in data set [11]; “Stable” in data set [13]; “Stable” in data set [15]; “Unstable” in data set [17]; “Unstable” in [19]. Also, the results for the fold change (FC) in data set [12], in [18] and in [21] were 0.66, 7 and 2.2, respectively.

The IC50 is the concentration that gives 50% inhibition. Broadly, the pIC50 is the negative decadic logarithm of the IC50, by convention in mol/L.
